Apaf-1 inh: inhibitors of human Apaf-1 apoptosome, primary screen, biochemical, DEVD-Rh110 fluorescence, uHTS; Apoptotic protease-activating factor 1 (Homo sapiens), O14727; reconstituted apoptosome caspase-3 activity; inhibition, % at 20 µM; actives 0.71% (n = 330,000); AID 489030, 2010; active = inhibition of at least 40% at 20 µM
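detection = Rh110 fluorescence intensity | test system = biochemical Apaf-1 apoptosome reconstitution | also added = cytochrome c and DEVD-Rh110 substrate | schedule = 30 min plus 50 min, RT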
PAFAH1B3 FP inh: PAFAH1B3 enzyme inhibitors, primary screen, biochemical, fluorescence polarization, human. Platelet-activating factor acetylhydrolase IB subunit alpha1 (Homo sapiens), Q15102. recombinant PAFAH1B3, FP-rhodamine probe. inhibition, % at 3.39 µM. actives 0.28% (n = 340,000). AID 492972, 2010;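 active = inhibition above the screen-wide average of all tested compounds plus 3 SD, cut at about 25% in these data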
Target sequence (Q15102 whole entry, looked up): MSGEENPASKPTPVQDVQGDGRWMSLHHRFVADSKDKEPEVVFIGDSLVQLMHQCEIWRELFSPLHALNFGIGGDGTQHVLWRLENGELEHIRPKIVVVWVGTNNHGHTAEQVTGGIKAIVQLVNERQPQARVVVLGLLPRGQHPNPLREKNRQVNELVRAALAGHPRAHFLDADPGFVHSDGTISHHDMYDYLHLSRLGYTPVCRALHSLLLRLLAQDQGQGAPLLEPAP
PAFAH1B2 inh: PAFAH1B2 enzyme inhibitors, primary screen, biochemical, fluorescence polarization, human | AID 492953, 2010 | actives 1.2% (n = 340,000) | inhibition, % at 3.39 µM | recombinant PAFAH1B2, FP-rhodamine activity probe;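 active = inhibition above the mean of all tested compounds plus 3 SD, cut at about 24% in these data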
Target sequence (P68402 whole entry, looked up): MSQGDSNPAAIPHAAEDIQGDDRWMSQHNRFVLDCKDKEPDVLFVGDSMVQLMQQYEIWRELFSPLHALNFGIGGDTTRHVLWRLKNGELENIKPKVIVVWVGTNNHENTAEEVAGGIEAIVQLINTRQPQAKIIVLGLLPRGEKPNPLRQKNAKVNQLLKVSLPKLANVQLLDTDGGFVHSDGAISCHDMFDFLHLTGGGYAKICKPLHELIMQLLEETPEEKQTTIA
pPAFAH FP inh: pPAFAH enzyme inhibitors, primary screen, biochemical, fluorescence polarization, human. recombinant pPAFAH, FP-rhodamine probe fluorescence polarization. inhibition, % at 3.39 µM. actives 1.5% (n = 330,000). AID 463082, 2010;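 active = inhibition above the mean inhibition across the screen plus 3 SD, cut at about 25% in these data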;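 also: inhibitors block binding of the rhodamine activity-based probe so polarization drops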
PAFAH2 FP inh: PAFAH2 enzyme inhibitors, primary screen, biochemical, fluorescence polarization, human; inhibition, % at 3.39 µM; Platelet-activating factor acetylhydrolase 2, cytoplasmic (Homo sapiens), Q99487; recombinant PAFAH2, FP-rhodamine activity probe; actives 0.99% (n = 340,000);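 active = inhibition above the mean over all tested compounds plus 3 SD, cut at about 30% in these data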;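 also: inhibitors block probe labeling of enzyme so polarization drops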
PAFAH2 confirm: PAFAH2 enzyme inhibitors, confirmation, biochemical, fluorescence polarization, human; inhibition, % at 3.39 µM; actives 65% (n = 2,300); shares compounds with PAFAH2 FP inh; recombinant PAFAH2, FP-rhodamine activity probe; AID 493030, 2011;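 active = mean inhibition over three repeats above a set limit taken from the earlier primary screen, cut at about 30% in these data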;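 also: inhibitor blocks binding of rhodamine activity probe so polarization falls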
Each line names hits and unclear results; the compound was inactive in the other large screens (follow-up assays come after a bar, where shown). In the library only some 3.1% were active in any assay of this set; here they are far more common.

Cc1ccc(Oc2ccccc2NC(=O)C2=COCCO2)cc1	none
CC(C)N=C(N)N=C(N)Nc1ccc(Cl)cc1	none
COc1ccccc1NC1=C(NC(C)=O)C(=O)c2ccccc2C1=O	none (no result: Apaf-1 inh, pPAFAH FP inh)
CC(C)(C)C1CCC(=NOC(=O)c2ccc(F)cc2)CC1 (stereo not drawn)	PAFAH2 FP inh 81 | PAFAH2 confirm 84
COC(=O)c1ccc(CNC(=O)COC(=O)c2ccc(N(C)C)cc2)cc1	PAFAH2 FP inh 44 | PAFAH2 confirm 40
O=C(COC(=O)C1C2CC3OC(=O)C1C3C2)Nc1ccc(F)cc1 (stereo not drawn)	PAFAH2 FP inh 77.8 | PAFAH2 confirm 68.8
COc1cc(/C=N/NS(=O)(=O)c2ccc(C)c([N+](=O)[O-])c2)cc([N+](=O)[O-])c1O	none
COc1ccc(S(=O)(=O)NNC(=O)Nc2ccc(C)cc2C)c(OC)c1	none
O=c1oc(-c2cccs2)nc2sc3c(c12)CCCC3	PAFAH2 FP inh 42 | PAFAH2 confirm 38
NS(=O)(=O)c1cc2c(cc1Cl)NC(CSCc1ccccc1)=NS2(=O)=O	PAFAH2 FP inh 34 | PAFAH2 confirm inactive
Cc1cn(CC(=O)N[C@H](CO)Cc2c[nH]c3ccccc23)c(=O)[nH]c1=O	none (no result: Apaf-1 inh, pPAFAH FP inh)
COC(=O)c1sccc1NC(=O)CSc1ccccc1N	none
O=C(O/N=C/c1cccc([N+](=O)[O-])c1)C1CC1	PAFAH2 FP inh 92 | PAFAH2 confirm 78
O=C(COC(=O)CC1CCCC1)Nc1cccc(F)c1	PAFAH2 FP inh 81 | PAFAH2 confirm 81
Cc1ccc(CNS(=O)(=O)c2ccc(C)s2)cc1	none
C/C=C/C(=O)OCC(=O)Nc1cccc(Br)c1	PAFAH2 FP inh 82 | PAFAH2 confirm 73
CC(=O)Nc1ccc(C(=O)OCC(=O)Nc2c(F)cccc2F)cc1	PAFAH2 FP inh 50 | PAFAH2 confirm 38
COc1cc(C(=O)O/N=C(\N)Cc2ccc([N+](=O)[O-])cc2)cc(OC)c1OC	none (no result: PAFAH1B3 FP inh, PAFAH1B2 inh, PAFAH2 FP inh)
c1ccc(-c2nc(SCc3nc4ccccc4[nH]3)c3oc4ccccc4c3n2)cc1	none
CCOCc1c(C(=O)OCC(=O)Nc2ccc(C)c(S(=O)(=O)N(C)C)c2)oc2ccccc12	PAFAH2 FP inh 58.3 | PAFAH2 confirm 45.4
CCCCCCCCCCCC1=C(O)C(=O)C=C(O)C1=O	PAFAH2 FP inh 52.8 (no result: Apaf-1 inh) | PAFAH2 confirm 39.9
O=C(NNC(=O)c1cccc(O)c1)Nc1ccc([N+](=O)[O-])cc1	PAFAH2 FP inh 49 | PAFAH2 confirm inactive
CCCCNC(=O)CN1C(=O)NC2(CCOc3ccccc32)C1=O (stereo not drawn)	none
O=C(COC(=O)C1=COCCO1)Nc1ccc2c(c1)OCO2	PAFAH2 FP inh 69 | PAFAH2 confirm 52
O=C(CCNS(=O)(=O)c1ccccc1)N1CCN(c2ccccc2F)CC1	none
O=C1c2cc(CO)cc(O)c2C(=O)c2c(O[C@@H]3OC(CO)[C@@H](O)[C@@H](O)[C@@H]3O)cccc21 (stereo partly drawn)	none
O=C(CN1CCN(C(=O)C2COc3ccccc3O2)CC1)Nc1ccc(F)cc1 (stereo not drawn)	none (no result: PAFAH1B3 FP inh, PAFAH1B2 inh, PAFAH2 FP inh)
Cc1cc(F)ccc1NC(=O)Cn1c(C)csc1=O	none
COc1ccc(C(=O)c2ccsc2N)cc1	PAFAH2 FP inh 29.9 | PAFAH2 confirm inactive
O=C(CC1S/C(=N\S(=O)(=O)c2ccccc2)N(c2ccccc2)C1=O)Nc1ccc(F)cc1 (stereo not drawn)	none
COc1ccccc1NC(=O)C1CC(C(C)C)OC1=O (stereo not drawn)	none (no result: PAFAH1B3 FP inh, PAFAH1B2 inh, PAFAH2 FP inh)
Cc1ccsc1C(=O)OCC(=O)Nc1cccc(S(=O)(=O)N2CCOCC2)c1	PAFAH2 FP inh 77 | PAFAH2 confirm 58
CCC(C)c1ccc(NC(=O)COC(=O)C2=COCCO2)cc1 (stereo not drawn)	PAFAH2 FP inh 69 | PAFAH2 confirm 58
CCCOc1c(Br)cc(C(=O)OCC(=O)NC(=O)c2cccn2C)cc1OC	none
O=C(c1ccco1)N1CCN(c2ncnc3c(-c4ccc(Cl)cc4)nsc23)CC1	none
Cc1cc(C)nc(/N=C(\N)Nc2ccc(OCCC(C)C)cc2)n1	none
CC(C)=CC(=O)OCC(=O)Nc1ccccc1Cl	PAFAH2 FP inh 51 | PAFAH2 confirm 40
O=C(OCC1CC(c2ccccc2)=NO1)c1ccco1 (stereo not drawn)	PAFAH2 FP inh 33 | PAFAH2 confirm inactive
CC1CC(C)CN(S(=O)(=O)c2cccc(C(=O)N3CCN(c4ccc(F)cc4)CC3)c2)C1 (stereo not drawn)	none
Nc1c(Br)cc(Br)c2c1-c1ccc([N+](=O)[O-])cc1C2	none (no result: Apaf-1 inh, pPAFAH FP inh)
COc1ccc2oc(C(=O)OCC(=O)NC3CCCC3)c(C)c2c1	PAFAH2 FP inh 53.0 | PAFAH2 confirm 40.1
O=C(COC(=O)C1=COCCO1)Nc1cc(Cl)c(Cl)cc1Cl	PAFAH2 FP inh 38 | PAFAH2 confirm 33
O=C(COC(=O)c1cccnc1Cl)NC1CCCCC1	PAFAH2 FP inh 72 | PAFAH2 confirm 49
O=C(COC(=O)c1ccc(CO)cc1)Nc1ccc(OC(F)F)cc1	PAFAH2 FP inh 81.5 | PAFAH2 confirm 74.2
O=C(COC(=O)/C=C/c1ccccc1)NCCC1=CCCCC1	PAFAH2 FP inh 46 | PAFAH2 confirm 44
Cc1cccc(NCc2ccc(N(C)C)cc2)n1	none
N#Cc1ccc(COC(=O)c2cnc3ccccc3n2)cc1	none
CC(C)C(NS(=O)(=O)c1ccccc1F)C(=O)N1CCc2ccccc2C1 (stereo not drawn)	none
O=C(Nc1ccc(O)cc1C(=O)O)c1cccc(Br)c1	PAFAH2 FP inh 38 | PAFAH2 confirm inactive
Cc1ccc(C(=O)OCC(=O)Nc2ccc(F)c(Cl)c2)o1	PAFAH2 FP inh 85 | PAFAH2 confirm 75
C[C@H](NC(=O)c1nc[nH]c1C(=O)NCC(=O)OCc1ccccc1)C(=O)OCc1ccccc1	none
O=C(COC(=O)C1CCCCC1)Nc1cccc(F)c1	PAFAH2 FP inh 89 | PAFAH2 confirm 79
CCCCn1c(=O)[nH]c(=O)c2c1nc(CN(C)Cc1cccc(OC)c1OC)n2CCC	none (no result: Apaf-1 inh, pPAFAH FP inh)
CCNC(=O)c1ccc(NS(=O)(=O)c2ccc3[nH]c(=O)[nH]c3c2)cc1	none
Cc1ccc(C)[n+](CC(=O)N2CCCCC2)c1	none (no result: pPAFAH FP inh)
c1ccc(Nc2nc(-c3ccccn3)cs2)cc1	none
COc1cc(/C=C/C(=O)OCC(=O)N2CCCc3ccccc32)ccc1OCC#N	PAFAH2 FP inh 40.2 | PAFAH2 confirm inactive
NC(=O)NC(CC(=O)NNC(=O)c1ccccn1)c1ccccc1Cl (stereo not drawn)	none
Cc1nc(SCC(=O)Nc2nnc(C(C)C)s2)n[nH]1	none
COc1cc(NC(=O)c2sc(C)nc2C)c(OC)cc1NC(=O)c1ccccc1	none
O=C(c1ccc2oc(Cc3ccc(Cl)cc3)nc2c1)N1CC[C@H](O)C1	PAFAH2 FP inh 71 | PAFAH2 confirm 63

Screens from PubChem BioAssay.
